Experimental data reported in ChEMBL document CHEMBL3997808 (J Med Chem, 2017).
In brackets after ≈: the same amount, converted by molar mass.

How the values were obtained:
[1] = Solubility of the compound in FaSSIF; type: physicochemical
[2] = molecular target: T1, Receptor-interacting serine/threonine-protein kinase 1 (Homo sapiens, UniProt Q13546); assay: Inhibition of human RIP1 (1 to 375 residues) expressed in baculovirus infected insect cells preincubated for 1 hr followed by ATP addition measured after 5 hrs by ADP-Glo luminescence assay
T1 sequence (Q13546 whole entry): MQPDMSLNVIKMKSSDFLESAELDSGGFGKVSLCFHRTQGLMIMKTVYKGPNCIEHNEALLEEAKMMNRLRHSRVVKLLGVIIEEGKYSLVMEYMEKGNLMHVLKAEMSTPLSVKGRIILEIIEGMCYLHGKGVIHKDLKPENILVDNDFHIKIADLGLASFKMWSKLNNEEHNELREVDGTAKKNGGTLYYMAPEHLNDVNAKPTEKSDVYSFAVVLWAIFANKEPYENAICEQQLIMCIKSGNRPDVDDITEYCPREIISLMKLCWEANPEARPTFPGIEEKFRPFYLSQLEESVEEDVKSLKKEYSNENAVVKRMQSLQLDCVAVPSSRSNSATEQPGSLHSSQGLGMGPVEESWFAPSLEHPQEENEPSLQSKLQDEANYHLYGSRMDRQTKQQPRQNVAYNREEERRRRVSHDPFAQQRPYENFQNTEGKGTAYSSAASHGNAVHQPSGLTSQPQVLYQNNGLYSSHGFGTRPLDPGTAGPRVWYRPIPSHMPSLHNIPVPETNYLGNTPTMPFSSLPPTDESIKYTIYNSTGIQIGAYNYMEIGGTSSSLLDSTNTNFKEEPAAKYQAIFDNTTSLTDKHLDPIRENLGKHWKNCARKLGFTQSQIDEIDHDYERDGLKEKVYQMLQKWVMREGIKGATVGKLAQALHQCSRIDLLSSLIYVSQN

[3] = (§1) AUC (0 to infinity) in rat at 2 mg/kg, po; type: ADME, organism-based; set-up: dose 2 mg/kg, route oral, time infinity; conditions: in vivo
[4] = Lipophilicity, log D of the compound at pH 7.4 by RP-HPLC method; type: physicochemical; conditions: buffer
Procedure, shortened: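 Chromatographic hydrophobicity index (CHI) log D at pH 7.4, calculated from the retention time in a fast-gradient reverse-phase HPLC run.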

[5] = molecular target: T1, Receptor-interacting serine/threonine-protein kinase 1; assay: Displacement of (14-(2-{[3-({2-{[4-(cyanomethyl)phenyl]amino}-6-[(5-cyclopropyl-1H-pyrazol-3-yl)-amino]-4-pyrimidinyl}amino)propyl]amino}-2-oxoethyl)-16,16,18,18-tetramethyl-6,7,7a,8a,9,10,16,18-octahydrobenzo[2'',3'']indolizino-[8'',7'':5',6']pyrano[3',2':3,4]pyrido[1,2-a]indol-5-ium-2-sulfonate from human RIP1 (1 to 375 residues) expressed in baculovirus infected insect cells measured for 50 min
[6] = Drug level in rat hepatocytes treated with GSK2982772 at 10 uM measured up to 4 hrs; type: ADME, cell-based, Hepatocyte
Procedure, shortened: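 Compound at 10 μM was incubated with hepatocyte suspensions at 1 million cells/mL. Incubation ran at 37°C under 5% CO2:95% O2 for up to 4 h.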

Rattus norvegicus [7] = assay: as §1; type: ADME, organism-based; set-up: dose 2 mg/kg, route oral, time infinity; conditions: in vivo, BLD = below limit of detection
Rattus norvegicus [8] = assay: Volume of distribution in rat at 2 mg/kg, po; type: ADME, organism-based; conditions: in vivo
[9] = Clearance in rat at 2 mg/kg, po; type: ADME, organism-based; conditions: in vivo

## CN1C(=O)[C@@H](NC(=O)c2cc(Cc3ccccc3)on2)COc2ccc(-c3n[nH]c(=O)o3)cc21
[1]
  solubility: 8 µg/mL (≈ 17.3 µM)
[2]
  IC50: 0.5 nM
[3]
  AUC(0-inf): 2100 ng·h/mL
[4]
  chromatographic logD: 4.4

## CC(C)Cc1cc(C(=O)N[C@H]2COc3ccccc3N(C)C2=O)no1
[5]
  IC50: 1600 nM

## CN1C(=O)[C@@H](NC(=O)c2cc(Cc3ccccc3)n(C)n2)COc2ccccc21
[2]
  IC50: 0.4 nM
[3]
  AUC(0-inf): 170 ng·h/mL
[4]
  chromatographic logD: 5.4

## CCCCCc1cc(C(=O)N[C@H]2COc3ccccc3N(C)C2=O)no1
[5]
  IC50: 100 nM

## CN1C(=O)[C@@H](NC(=O)c2cnn(Cc3ccccc3)c2)COc2ccccc21
[3]
  AUC(0-inf): 2900 ng·h/mL
[5]
  IC50: 63 nM
[4]
  chromatographic logD: 4

## CN1C(=O)[C@@H](NC(=O)c2cn(Cc3ccccc3)cn2)COc2ccccc21
[2]
  IC50: 0.4 nM
[3]
  AUC(0-inf): 660 ng·h/mL
[4]
  chromatographic logD: 4.2

## CN1C(=O)[C@@H](NC(=O)c2nnn(Cc3ccccc3)n2)COc2ccccc21
[2]
  IC50: 0.079 nM
[3]
  AUC(0-inf): 240 ng·h/mL
[4]
  chromatographic logD: 5

## CN1C(=O)[C@@H](NC(=O)c2cc(CC3CCCCC3)on2)COc2ccccc21
[5]
  IC50: 251 nM

## C[C@]1(NC(=O)c2cc(Cc3ccccc3)on2)COc2ccccc2NC1=O
[5]
  IC50: > 10000 nM

## CN1C(=O)[C@@H](N)COc2ccccc21
[6]
  Drug metabolism: Metabolite_Detected

## CN1C[C@H](NC(=O)c2cc(Cc3ccccc3)on2)C(=O)N(C)c2ccccc21
[2]
  IC50: 5 nM
[3]
  AUC(0-inf): 82 ng·h/mL
[4]
  chromatographic logD: 6

## O=C(NC1Cc2ccccc2NC1=O)c1cc(Cc2ccccc2)on1 (configuration not stated)
[5]
  IC50: > 10000 nM

## CN1C(=O)[C@@H](NC(=O)c2ncc(Cc3ccccc3)s2)COc2ccccc21
[4]
  chromatographic logD: 6.5

## CN1C(=O)[C@@H](NC(=O)c2coc(Cc3ccccc3)n2)COc2ccccc21
[5]
  IC50: 794 nM
[4]
  chromatographic logD: 5.4

## CN1C(=O)[C@@H](NC(=O)c2cc(Cc3ccccc3)on2)COc2ccc(-c3cc[nH]n3)cc21
[2]
  IC50: 1 nM
[3]
  AUC(0-inf): 600 ng·h/mL

## CN1C(=O)[C@@H](NC(=O)c2cc(Cc3ccccc3)on2)CCc2ccccc21
[3]
  AUC(0-inf): 7 ng·h/mL
[4]
  chromatographic logD: 6

## O=C(O)c1n[nH]c(Cc2ccccc2)n1
[6]
  Drug metabolism: Metabolite_Detected

## CN(C(=O)c1cc(Cc2ccccc2)on1)[C@H]1COc2ccccc2NC1=O
[5]
  IC50: > 10000 nM

## CN1C(=O)[C@@H](NC(=O)c2cc(Cc3ccccc3)on2)COc2ccc(NS(C)(=O)=O)cc21
[2]
  IC50: 0.63 nM

## CCN1C(=O)[C@@H](NC(=O)c2cc(Cc3ccccc3)on2)COc2ccccc21
[5]
  IC50: 3160 nM

## CN1C(=O)[C@@H](NC(=O)c2cc(CN3CCCCC3)on2)COc2ccccc21
[5]
  IC50: > 10000 nM

## CC(=O)Nc1ccc2c(c1)N(C)C(=O)[C@@H](NC(=O)c1cc(Cc3ccccc3)on1)CO2
[2]
  IC50: 0.32 nM
[3]
  AUC(0-inf): 450 ng·h/mL

## CN1C(=O)[C@@H](NC(=O)c2cc(Cc3ccccc3)on2)CSc2ccccc21
Rattus norvegicus [7]
  AUC: Bld
[4]
  chromatographic logD: 6.2

## O=C(N[C@H]1COc2ccccc2NC1=O)c1n[nH]c(Cc2ccccc2)n1
[6]
  Drug metabolism: Metabolite_Detected

## CN1C(=O)[C@@H](NC(=O)c2cccc(Cc3ccccc3)c2)COc2ccccc21
[5]
  IC50: 251 nM
[4]
  chromatographic logD: 6.3

## O=C(N[C@H]1COCCNC1=O)c1cc(Cc2ccccc2)on1
[5]
  IC50: > 10000 nM

## CN1C(=O)[C@@H](NC(=O)c2n[nH]c(C(O)c3ccccc3)n2)COc2ccccc21 (some centres not stated)
[6]
  Drug metabolism: Metabolite_Detected

## O=C(N[C@H]1COc2ccccc2NC1=O)c1cc(Cc2ccccc2)on1
[3]
  AUC(0-inf): 2200 ng·h/mL

## COC(=O)Nc1ccc2c(c1)N(C)C(=O)[C@@H](NC(=O)c1cc(Cc3ccccc3)on1)CO2
[2]
  IC50: 0.32 nM
[3]
  AUC(0-inf): 1100 ng·h/mL

## CN1C(=O)[C@@H](NC(=O)c2cc(Cc3ccccc3)ccn2)COc2ccccc21
[2]
  IC50: 2 nM
[4]
  chromatographic logD: 6.4

## O=C(N[C@@H]1CNc2ccccc2OC1)c1cc(Cc2ccccc2)on1
[5]
  IC50: > 10000 nM

## Cc1cc(C(=O)N[C@H]2COc3ccccc3N(C)C2=O)no1
[5]
  IC50: 12600 nM

## CN1C(=O)[C@@H](NC(=O)c2nnc(Cc3ccccc3)o2)COc2ccccc21
[2]
  IC50: 0.79 nM
[3]
  AUC(0-inf): 130 ng·h/mL
[4]
  chromatographic logD: 4.9

## CN1C(=O)[C@@H](NC(=O)c2cc(Cc3ccccc3)on2)CNc2ccccc21
[1]
  solubility: 97 µg/mL (≈ 258 µM)
[3]
  AUC(0-inf): 800 ng·h/mL
[4]
  chromatographic logD: 5

## O=C(N[C@H]1CO[C@@H]2CCCC[C@H]2NC1=O)c1cc(Cc2ccccc2)on1
[5]
  IC50: > 10000 nM

## CN1C(=O)[C@@H](NC(=O)c2cc(Cc3ccccc3)on2)COc2ccccc21
[1]
  solubility: 30 µg/mL (≈ 79.5 µM)
Rattus norvegicus [8]
  Vd: 8.5 L/kg
[9]
  CL/F: 69 mL/min/kg
[3]
  AUC(0-inf): 380 ng·h/mL
[4]
  chromatographic logD: 5.9

## CN1C(=O)[C@@H](NC(=O)c2c[nH]c(Cc3ccccc3)n2)COc2ccccc21
[5]
  IC50: 1260 nM
[4]
  chromatographic logD: 3.8

## CN1C(=O)[C@@H](NC(=O)c2ncc(Cc3ccccc3)o2)COc2ccccc21
[2]
  IC50: 0.05 nM
[3]
  AUC(0-inf): 55 ng·h/mL
[4]
  chromatographic logD: 5.6

## CN1C(=O)[C@@H](NC(=O)c2cn(Cc3ccccc3)nn2)COc2ccccc21
[2]
  IC50: 1 nM
[3]
  AUC(0-inf): 1300 ng·h/mL
[4]
  chromatographic logD: 4.6

## CN1C(=O)[C@@H](NC(=O)c2noc(Cc3ccccc3)n2)COc2ccccc21
[2]
  IC50: 0.5 nM
[3]
  AUC(0-inf): 33 ng·h/mL
[4]
  chromatographic logD: 5.4

## O=C(N[C@H]1CCOc2ccccc2NC1=O)c1cc(Cc2ccccc2)on1
[3]
  AUC(0-inf): 380 ng·h/mL
[5]
  IC50: 200 nM

## CN1C(=O)[C@@H](NC(=O)c2ncn(Cc3ccccc3)n2)COc2ccccc21
[2]
  IC50: 0.63 nM
[3]
  AUC(0-inf): 280 ng·h/mL
[4]
  chromatographic logD: 4.2

## O=C(N[C@H]1COc2ccccc2N(C2CC2)C1=O)c1cc(Cc2ccccc2)on1
[5]
  IC50: > 10000 nM
